What is called pIC50 is the IC50 on a negative log10 scale, so that one unit is a factor of ten. The pEC50 is the EC50 on a negative log10 scale, so that one unit is a factor of ten.

Structures are written as SMILES. pEC50, pIC50: −log10 of the molar value. Some results are limits rather than exact numbers.

The source of these data is ChEMBL document CHEMBL1145409, “New sst4/5-selective somatostatin peptidomimetics based on a constrained tryptophan scaffold” (J Med Chem, 2007).

For assay [1], the target named is Somatostatin receptor type 3 (Homo sapiens, UniProt P32745). As to the kind of experiment: Displacement of [125I][Leu8-D-Trp22, Tyr25]-SRIF28 from human SST3 receptor. The procedure, abridged:
(§1)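 Membrane pellets from CHO-K1 or CCL39 cells stably expressing the human receptor subtype, cut as 20 µm sections on slides for receptor autoradiography. Full displacement of [125I]-[Leu8,D-Trp22,Tyr25]-SRIF-28 by unlabeled compound at 0.1–1000 nmol/L, SRIF-28 run in parallel. Quantified by image analysis against calibrated isotope tissue standards to give IC50; mean ± SEM of 2–4 independent repetitions.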
(Loss of bound radioactivity is the signal in a displacement assay; it reports binding, not function.)

Assay [2] deals with T1, Somatostatin receptor type 5 (Homo sapiens, UniProt P35346). As to the kind of experiment: Displacement of [125I][Leu8-D-Trp22, Tyr25]-SRIF28 from human SST5 receptor. The procedure, abridged: as §1
For assay [3], the target named is Somatostatin receptor type 4 (Homo sapiens, UniProt P31391). As to the kind of experiment: Displacement of [125I][Leu8-D-Trp22, Tyr25]-SRIF28 from human SST4 receptor. The method, boiled down:
as §1

Assay [4] addresses Somatostatin receptor type 1 (Homo sapiens, UniProt P30872). In words: Displacement of [125I][Leu8-D-Trp22, Tyr25]-SRIF28 from human SST1 receptor. The method, boiled down: as §1
In assay [5] the target is Somatostatin receptor type 2 (Homo sapiens, UniProt P30874). In words: Displacement of [125I][Leu8-D-Trp22, Tyr25]-SRIF28 from human SST2 receptor. The procedure, abridged:
as §1

Assay [6] has as its target T1, Somatostatin receptor type 5. As to the kind of experiment: Agonist activity at human SST5 receptor expressed in CHOK1 cells assessed as effect on forskolin-induced cAMP production. It is filed as functional, cell-based, CHO-K1. The method, boiled down:
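Stably transfected sst5 CHO-K1 cells preincubated 30 min at 37 °C in medium with 0.5 mM IBMX, then 30 min at 37 °C with 0.5 mM IBMX, with or without 10 µM forskolin and graded compound concentrations. Cells lysed; cAMP measured by scintillation proximity assay, expressed as % stimulation over nonstimulated level. EC50 from nonlinear regression of dose-response curves; three experiments, triplicate wells.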
In general terms: Changes in cAMP serve as a functional read-out for many G protein-coupled receptors.

T1 sequence (P35346 whole entry): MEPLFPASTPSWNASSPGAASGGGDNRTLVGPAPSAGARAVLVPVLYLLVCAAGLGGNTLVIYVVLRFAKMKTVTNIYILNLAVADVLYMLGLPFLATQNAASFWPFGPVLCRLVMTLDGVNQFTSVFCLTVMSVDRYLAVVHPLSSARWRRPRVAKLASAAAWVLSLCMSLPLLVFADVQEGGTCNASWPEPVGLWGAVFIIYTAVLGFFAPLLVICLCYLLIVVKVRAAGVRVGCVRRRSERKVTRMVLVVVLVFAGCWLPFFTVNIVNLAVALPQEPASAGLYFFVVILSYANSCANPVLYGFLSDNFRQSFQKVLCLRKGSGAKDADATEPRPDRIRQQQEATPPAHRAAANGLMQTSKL
Somatostatin receptor type 1, sequence (P30872 whole entry): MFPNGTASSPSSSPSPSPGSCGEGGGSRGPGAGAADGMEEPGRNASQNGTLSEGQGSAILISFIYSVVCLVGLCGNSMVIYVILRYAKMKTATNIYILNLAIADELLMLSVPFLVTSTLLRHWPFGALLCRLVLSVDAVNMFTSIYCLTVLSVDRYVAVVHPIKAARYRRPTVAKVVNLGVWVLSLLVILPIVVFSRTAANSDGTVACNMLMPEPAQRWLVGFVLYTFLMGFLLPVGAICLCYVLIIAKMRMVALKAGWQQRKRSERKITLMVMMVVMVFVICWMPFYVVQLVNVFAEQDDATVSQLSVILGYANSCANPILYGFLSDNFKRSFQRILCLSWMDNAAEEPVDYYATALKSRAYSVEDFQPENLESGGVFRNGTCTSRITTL
Somatostatin receptor type 3, sequence (P32745 whole entry): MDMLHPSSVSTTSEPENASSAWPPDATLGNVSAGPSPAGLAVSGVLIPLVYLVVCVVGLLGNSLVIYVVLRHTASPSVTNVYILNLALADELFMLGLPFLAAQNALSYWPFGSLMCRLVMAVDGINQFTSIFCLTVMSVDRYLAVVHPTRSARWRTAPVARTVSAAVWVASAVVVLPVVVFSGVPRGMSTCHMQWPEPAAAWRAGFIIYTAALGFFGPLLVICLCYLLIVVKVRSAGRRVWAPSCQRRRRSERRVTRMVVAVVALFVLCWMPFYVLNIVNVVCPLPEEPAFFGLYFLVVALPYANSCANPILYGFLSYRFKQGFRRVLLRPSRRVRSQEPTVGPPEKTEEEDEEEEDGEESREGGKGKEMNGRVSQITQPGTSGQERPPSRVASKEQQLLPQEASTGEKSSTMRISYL
Somatostatin receptor type 4, sequence (P31391 whole entry): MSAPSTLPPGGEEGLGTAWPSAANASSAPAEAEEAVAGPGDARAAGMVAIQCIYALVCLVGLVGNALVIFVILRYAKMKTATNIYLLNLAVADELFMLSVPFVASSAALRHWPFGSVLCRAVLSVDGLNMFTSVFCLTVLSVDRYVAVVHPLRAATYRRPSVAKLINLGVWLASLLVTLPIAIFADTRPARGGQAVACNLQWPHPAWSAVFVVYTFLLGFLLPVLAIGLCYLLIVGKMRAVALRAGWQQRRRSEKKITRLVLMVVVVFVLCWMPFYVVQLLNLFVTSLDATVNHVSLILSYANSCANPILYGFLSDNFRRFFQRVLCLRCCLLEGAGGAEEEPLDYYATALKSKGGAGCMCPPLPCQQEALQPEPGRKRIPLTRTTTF
Somatostatin receptor type 2, sequence (P30874 whole entry): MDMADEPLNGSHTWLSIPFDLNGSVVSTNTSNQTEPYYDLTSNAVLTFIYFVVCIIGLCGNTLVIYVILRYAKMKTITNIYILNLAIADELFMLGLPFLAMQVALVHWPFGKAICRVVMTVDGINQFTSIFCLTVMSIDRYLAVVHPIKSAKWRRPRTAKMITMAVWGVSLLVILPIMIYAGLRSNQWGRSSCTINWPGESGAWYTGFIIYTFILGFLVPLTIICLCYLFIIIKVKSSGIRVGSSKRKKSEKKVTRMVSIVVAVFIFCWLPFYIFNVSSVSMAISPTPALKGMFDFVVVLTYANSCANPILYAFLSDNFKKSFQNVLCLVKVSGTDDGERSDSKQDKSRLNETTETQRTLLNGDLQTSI

As to `NCCCCCN1Cc2[nH]c3ccccc3c2C[C@@H](NC(=O)CC(c2ccccc2)c2ccccc2)C1=O`, the pIC50 in assay [1] was < 6.00; in assay [2], 6.50; in assay [3], 6.89; in assay [4] it was < 6.00; in assay [5], 6.45.

On to `NCCCCCN1Cc2[nH]c3ccccc3c2C[C@@H](NC(=O)Cc2ccccc2)C1=O`, for which the pIC50 was < 6.00 in assay [1]; 6.61 in assay [2]; 7.12 in assay [3]; < 6.00 in assay [4]; < 6.00 in assay [5].

Take `NCCCC[C@@H](C(=O)NCc1ccccc1)N1Cc2[nH]c3ccccc3c2C[C@@H](NC(=O)CC(c2ccccc2)c2ccccc2)C1=O`: the pIC50 in assay [1] was 6.16; in assay [2] it was 8.10; in assay [3], 7.14; in assay [4], 7.05; in assay [5], 6.99.

For the compound `NCCCC[C@@H](C(=O)NCc1ccccc1)N1Cc2[nH]c3ccccc3c2C[C@@H](NC(=O)Cc2ccccc2)C1=O`, the pIC50 was 6.60 in assay [1]; 8.92 in assay [2]; 8.48 in assay [3]; 6.63 in assay [4]; 7.08 in assay [5]. For the same compound, in assay [6], the negative logarithm of the EC50 (pEC50) is 7.89.
